Experiments:
[1] = target: Glutamate receptor ionotropic, kainate (Rattus norvegicus) (UniProt P22756+Q01812+P42260+P42264+Q63273); test: Inhibition of [3H]KA binding to kainate receptor in rat brain membranes; format: cell membranes; set-up: concentration or dose not given beside the values; conditions: concentration not given here
Method in brief: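 Rat membranes resuspended at 0.5 mg protein/mL in 0.05 M Tris-citrate pH 7.4, preincubated 37 °C for 30 min, washed three times in ice-cold buffer. Incubated on ice for 60 min with 5 nM [3H]kainate and test compound. Nonspecific binding defined with 1 mM glutamate. Bound ligand recovered by GF/C filtration. Single-point inhibition measured at 100 µM.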

Glutamate NMDA receptor [2] = test: Ability to displace [3H]glycine from NMDA receptor in rat corticaln membranes; format: cell membranes
Glutamate NMDA receptor [3] = test: Inhibition of [3H]-(+)-MK-801 binding to NMDA receptor ion-channel complex of rat cortical memembranes; format: protein-complex assay
Method in brief: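 Rat cortical membranes washed in 5 mM Tris-HCl pH 7.4 with 0.08% Triton X-100, 0.2-0.3 mg protein/tube. Incubated with 2.5 nM [3H]-(+)-MK-801, 10 µM glutamate and 0.1 µM glycine at room temperature for 120 min. IC50 or % inhibition at 100 µM; three or four determinations in triplicate.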

[4] = target: T1, Glutamate NMDA receptor (Rattus norvegicus) (UniProt P35439+Q00959+Q00960+Q00961+Q62645+Q8VHN2+Q9R1M7); test: Inhibition of [3H]- glycine binding to NMDA receptor of rat membrane; set-up: concentration or dose not given beside the values; conditions: concentration not given here
Method in brief: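 Rat cortical synaptic membranes, [3H]glycine at 10 nM (KD 75 nM under these conditions). Compounds from 1 mM stock in 50% DMSO, diluted in buffer; four to six concentrations in triplicate, three or four displacement curves. IC50 converted to Ki by Cheng-Prusoff.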

[5] = target: T1, Glutamate NMDA receptor (Rattus norvegicus); test: Percent inhibition of stimulated [3H](+)-MK-801 binding against N-methyl-D-aspartate glutamate receptor; format: protein-complex assay; conditions: concentration not given here
Method in brief: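 Rat cortical membranes washed in 5 mM Tris-HCl pH 7.4 containing 0.08% Triton X-100, then put through further resuspension/centrifugation cycles. Incubation for 120 min at room temperature with 2.5 nM [3H]-(+)-MK-801, 10 µM glutamate and 0.1 µM glycine. Percent inhibition of specific binding at 100 µM; three or four determinations in triplicate.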

[6] = target: Glutamate receptor ionotropic, AMPA (Rattus norvegicus, UniProt P19490+P19491+P19492+P19493); test: Binding affinity at ionotropic glutamate receptor AMPA in rat cortical membranes [3H]AMPA displacement.; format: cell membranes
[7] = target: Glutamate receptor ionotropic, AMPA (Mus musculus, UniProt P23818+P23819+Q9Z2W8+Q9Z2W9); test: Antagonism at ionotropic glutamate receptor AMPA in mouse cortical wedge preparation; format: functional
Method in brief: (§1)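 Mouse cortical wedges perfused with Mg2+-free medium; AMPA (5 µM) applied for 2 min every 15 min until control peaks stabilised, then continuous superfusion with antagonist while agonist applications continued. IC50 from depolarization peaks with agonist plus antagonist compared with control peaks; four separate determinations.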

[8] = Inhibition of specific binding of [3H]KA against iGluRs
[9] = Antagonism at NMDA receptor in mouse cortical wedge preparation expressed as concentration that inhibits by 50% depolarizations induced by 5 uM NMDA
Glutamate NMDA receptor [10] = test: Ability to displace [3H]glycine from NMDA receptor in rat cortical membranes; format: cell membranes
Method in brief: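 Rat cortical synaptic membranes; [3H]glycine at 10 nM (KD 75 nM under these conditions). Test compound from 1 mM stock in 50% DMSO, diluted in buffer; four to six concentrations in triplicate, three or four displacement curves. IC50 by curve fitting, converted to Ki by Cheng-Prusoff.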

[11] = Antagonism at NMDA receptor in mouse cortical wedge preparation expressed as concentration that inhibits by 50% depolarizations induced by 5 uM AMPA; format: functional; conditions: in the assay text read “5 uM NMDA” for “5 uM AMPA”
Method in brief: as §1, with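 “cortical wedges, gray matter” for “cortical wedges”, “Mg2+-free medium. Agonists (5 µM” for “Mg2+-free medium;”, “AMPA or 5 µM NMDA)” for “AMPA (5 µM)”, “compared to” for “compared with”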

[12] = target: Glutamate receptor ionotropic, kainate; test: Inhibition of [3H]KA binding to kainate receptor of rat brain membranes; format: cell membranes, Membrane
[13] = target: Glutamate receptor ionotropic, kainate; test: Inhibition of specific binding of [3H]KA at kainate receptor in rat brain membranes; format: cell membranes
Method in brief: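 Membranes preincubated at 37 °C for 30 min in 0.05 M Tris-citrate pH 7.4, then washed; 0.2-0.3 mg protein with 5 nM [3H]kainate on ice for 60 min. Nonspecific binding defined with 1 mM glutamate; bound ligand separated by glass-fibre filtration.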

SMILES | inhibition [1] [%] | inhibition [4] [%] | Ki [6] [µM] | IC50 [12] [µM] | other results
O=C(O)c1nc2c(O)nc3ccc([N+](=O)[O-])cc3n2n1 | 16 |  |  |  | Ki (Glutamate NMDA receptor [2]): 79.4 µM
NS(=O)(=O)c1cccc2c1c([N+](=O)[O-])cc1nc(O)c(O)nc12 [NBQX] |  | 3 |  |  | IC50 (Glutamate NMDA receptor [3]): 0.2 µM
O=C(O)c1nc2c(O)nc3cc(Cl)c(-n4cncn4)cc3n2n1 |  | 35 | 3.7 |  | inhibition [5]: 30%; IC50 [7]: 12 µM; IC50 [8]: 48 µM; IC50 [9]: 350 µM
CCOC(=O)c1nc2c(O)nc3ccc(-n4cnnc4)cc3n2n1 | 20 | 0 |  |  | 
O=Cc1ccn(-c2cc3c(cc2Cl)nc(O)c2nc(C(=O)O)nn23)c1 |  |  | 0.53 | 8.9 | IC50 [7]: 1.2 µM; IC50 (Glutamate NMDA receptor [3]): 43 µM; Ki (Glutamate NMDA receptor [10]): 28 µM; IC50 [11]: 23 µM
CCOC(=O)c1nc2c(=O)[nH]c3cc(Cl)c(N)cc3n2n1 |  |  | 20.4 | 84 | Ki (Glutamate NMDA receptor [2]): 4.8 µM
Nc1cc2c(cc1Cl)nc(O)c1nc(C(=O)O)nn12 |  |  | 4.9 | 22.4 | IC50 (Glutamate NMDA receptor [3]): 5.6 µM; Ki (Glutamate NMDA receptor [2]): 3.6 µM
CCOC(=O)c1nc2c(O)nc3cc(-n4cnnc4)ccc3n2n1 | 35 | 8 | 10.1 |  | 
CCOC(=O)c1nc2c(O)nc3cc(Cl)c(-n4cnnc4)cc3n2n1 |  | 15 |  |  | 
CCOC(=O)c1nc2c(O)nc3cc(Cl)c(-n4ccc(C=O)c4)cc3n2n1 |  |  | 1.9 | 88 | Ki (Glutamate NMDA receptor [10]): 19 µM
CCOC(=O)c1nc2c(O)nc3cc(Cl)c([N+](=O)[O-])cc3n2n1 | 35 | 10.2 | 47 |  | 
O=C(O)c1nc2c(O)nc3cc(Cl)c(-n4cccc4)cc3n2n1 |  |  | 0.86 | 36 | IC50 [7]: 3 µM; IC50 (Glutamate NMDA receptor [3]): 11.7 µM; Ki (Glutamate NMDA receptor [10]): 0.86 µM; IC50 [9]: 52 µM
O=C(O)c1cc(O)c2c(Cl)cc(Cl)cc2n1 |  |  |  |  | Ki (Glutamate NMDA receptor [2]): 0.09 µM; IC50 [11]: 4.7 µM
CCOC(=O)c1nc2c(O)nc3cc(Cl)c(-n4ccnc4)cc3n2n1 |  | 39 |  |  | 
CCOC(=O)c1nc2c(O)nc3cc(Cl)c(-n4cccn4)cc3n2n1 | 20 |  |  |  | Ki [13]: 7.1 µM
Nc1ccc2nc(O)c3nc(C(=O)O)nn3c2c1 |  | 35 | 44 | 81 | 
O=C(O)c1nc2c(O)nc3cc(Cl)c(-n4cnnc4)cc3n2n1 [TQX-173] |  |  |  |  | IC50 [7]: 2.3 µM; IC50 (Glutamate NMDA receptor [3]): 68 µM; Ki (Glutamate NMDA receptor [2]): 33.5 µM; IC50 [11]: 46 µM
CCOC(=O)c1nc2c(O)nc3cc(Cl)c(-n4cccc4)cc3n2n1 | 7 |  | 18.4 |  | Ki [13]: 23 µM
CCOC(=O)c1nc2c(O)nc3ccc(N)cc3n2n1 |  | 16 |  |  | 
O=C(O)c1nc2c(O)nc3cc(-n4cnnc4)ccc3n2n1 | 44 | 0 | 4.3 |  | 
O=C(O)c1nc2c(O)nc3ccc(-n4cnnc4)cc3n2n1 |  | 0 | 17.2 | 90 | inhibition [5]: 20%
CCOC(=O)c1nc2c(O)nc3ccc([N+](=O)[O-])cc3n2n1 |  | 35 |  |  | 
O=C(O)c1nc2c(O)nc3cc(Cl)c(-n4ccnc4)cc3n2n1 |  | 45 |  |  | inhibition [5]: 45%
O=C(O)c1nc2c(O)nc3cc(Cl)c([N+](=O)[O-])cc3n2n1 |  |  |  |  | IC50 (Glutamate NMDA receptor [3]): 17.8 µM; Ki [13]: 2.2 µM
CCOC(=O)c1nc2c(O)nc3cc(Cl)c(-n4cncn4)cc3n2n1 | 29 | 28 | 17.2 |  | 
O=C(O)c1nc2c(=O)[nH]c3cc(Cl)c(-n4cccn4)cc3n2n1 |  |  | 4.3 | 20 | IC50 [7]: 3 µM; IC50 (Glutamate NMDA receptor [3]): 16.8 µM; IC50 [9]: 150 µM; Ki (Glutamate NMDA receptor [2]): 5.3 µM

Reference: ChEMBL document CHEMBL1134598, “Synthesis, ionotropic glutamate receptor binding affinity, and structure-activity relationships of a new set of 4,5-dihydro-8-heteroaryl-4-oxo-1,2,4-triazolo[1,5-a]quinoxaline-2-carboxylates analogues of TQX-173” (J Med Chem, 2001)
